{"source": "paper PMC2156157", "about": "(The Journal of Cell Biology, 1999)", "format_in_all_cases": "cell-based, human", "key": {"[1]": {"test_system": "apical membrane of airway epithelial cells", "conditions": "16HBE14o− cells on transwell filters 7–10 d after confluence, confocal", "how_it_was_run": "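Samples were 16HBE14o− filters (7–10 d post-confluence) or primary nasal cultures (air-liquid interface, 40–50 d). Fixation was 4% paraformaldehyde, 5–20 min, room temperature. Blocking used milk/BSA/Triton (16HBE14o−) or 10–20% goat serum (primary). Primary antisera ran 4–12 h: ezrin 1:300, ZO-1 1:200, EBP50 1:500 or 1:200, YAP65 1:300 or 1:200. Primary cultures also got 70 nM FITC-phalloidin. Texas red/FITC secondaries, XZ confocal imaging.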"}, "c-Yes": {"test_system": "c-Yes", "conditions": "16HBE14o− on transwell filters, mouse anti–c-Yes (1:100), XZ confocal", "how_it_was_run": "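16HBE14o− clones stably expressing GFP-YAP65 chimeras were selected with G418 and screened by fluorescence and anti-GFP blot. Cells were grown to confluence on transwell filters and fixed in 4% paraformaldehyde. After blocking (milk/BSA/0.1% Triton X-100, 3 h), they were stained with mouse anti-c-Yes (1:100) and fluorescent secondary antiserum, then scanned in XZ by confocal microscopy. At least two independent clones per line were analysed.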"}, "EBP50": {"test_system": "EBP50", "assay": "coimmunoprecipitation with EBP50 antisera from 16HBE14o− lysates", "conditions": "16HBE14o− lysates (wild type or stably expressing GFP chimera), immunoblot", "how_it_was_run": "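16HBE14o− cells were wild type or stable lines expressing GFP-YAP65 or GFP-YAP65 lacking the last four residues (G418 400 µg/ml; ≥2 clones). Cells were lysed in RIPA. Rabbit anti-EBP50, preimmune serum or normal rabbit IgG (2 µg) was prebound to protein A beads. Lysate (~300 µg or ~200 µg) was incubated for 4–12 h at 4°C. Beads washed three times in RIPA; 10% SDS-PAGE; immunoblot with anti-YAP65 or anti-ezrin (1:1,000); 10–20% input.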"}}, "data": [{"molecule": "EBP50: ERM-binding phosphoprotein 50 kD; two PDZ domains (protein, left off: GST, end not stated, kept) MSADAAAGAPLPRLCCLEKGPNGYGFHLHGEKGKLGQYIRLVEPGSPAEKAGLLAGDRLVEVNGENVEKETHQQVVSRIRAALNAVRLLVVDPETDEQLQKLGVQVREELLRAQEAPGQAEPPAAAEVQGAGNENEPREADKSHPEQRELRPRLCTMKKGPSGYGFNLHSDKSKPGQFIRSVDPDSPAEASGLRAQDRIVEVNGVCMEGKQHGDVVSAIRAGGDETKLLVVDRETDEFFKKCRVIPSQEHLNGPLPVPFTNGEIQKENSREALAEAALESPRPALVRSASSDTSEELNSQDSPPKQDSTAPSSTSSSDPILDFNISLAMAKERAHQKRSSKRAPQMDWSKKNELFSNL", "values": [{"measurement": "localization of endogenous protein", "setting": "[1]", "value": "preferentially accumulated at the apical membrane"}]}, {"molecule": "GFP-YAP65: GFP fused in-frame with YAP65 (protein, left off: GFP, end not stated, kept) MDPGQQPPPQPAPQGQGQPPSQPPQGQGPPSGPGQPAPAATQAAPQAPPAGHQIVHVRGDSETDLEALFNAVMNPKTANVPQTVPMRLRKLPDSFFKPPEPKSHSRQASTDAGTAGALTPQHVRAHSSPASLQLGAVSPGTLTPTGVVSGPAATPTAQHLRQSSFEIPDDVPLPAGWEMAKTSSGQRYFLNHIDQTTTWQDPRKAMLSQMNVTAPTSPPVQQNMMNSASAMNQRISQSAPVKQPPPLAPQSPQGGVMGGSNSNQQQQMRLQQLQMEKERLRLKQQELLRQVRPQELALRSQLPTLEQDGGTQNPVSSPGMSQELRTMTTNSSDPFLNSGTYHSRDESTDSGLSMSSYSVPRTPDDFLNSVDEMDTGDTINQSTLPSQQNRFPDYLEAIPGTNVDLGTLEGDGMNIEGEELMPSLQEALSSDILNDMESVLAATKLDKESFLTWL", "values": [{"measurement": "c-Yes distribution in cells stably overexpressing the chimera", "setting": "c-Yes", "value": "c-Yes was accumulated at the apical membrane"}, {"measurement": "presence in EBP50 immunoprecipitates", "setting": "EBP50", "value": "present in EBP50 immunoprecipitates"}]}]}
